Measured values as given in ChEMBL document CHEMBL1142195, “A novel nonnucleoside analogue that inhibits human immunodeficiency virus type 1 isolates resistant to current nonnucleoside reverse transcriptase inhibitors” (Antimicrob Agents Chemother, 2007).
The source made the active and inactive calls. The calls are words filed in the database; no cut-off is given here.

Key:
[1] = system: Human immunodeficiency virus 1; experiment: Antiviral activity against HIV1 isolate with RT 101E, 108I, 181C, 190A mutation relative to wild type; format: functional
[2] = system: Human immunodeficiency virus 1; experiment: Antiviral activity against HIV1 isolate with RT 101R, 103N, 181C, 190A mutation relative to wild type; format: functional
[3] = system: Human immunodeficiency virus 1; experiment: Antiviral activity against HIV1 isolate with RT 181C, 190A mutation relative to wild type; format: functional
Outline: (§1)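 Mutant RT clones built in pNL4-3.Luc.R−E− reporter, VSV-G-pseudotyped, single-round infection of HeLa-JC53 cells (15,000/well, MOI 0.03) with 1:4 serial compound dilutions in DMEM (phenol red-free), 2% FBS, 0.2% final DMSO; 48 h at 37°C, 5% CO2; luciferase chemiluminescence read-out. Fold change in EC50 relative to wild-type virus; mean of two tests.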

[4] = system: Human immunodeficiency virus 1; experiment: Antiviral activity against HIV1 isolate with RT 103N, 106M mutation relative to wild type; format: functional
[5] = system: Human immunodeficiency virus 1; experiment: Antiviral activity against HIV1 isolate with RT 101E, 190S mutation relative to wild type; format: functional
[6] = system: Human immunodeficiency virus 1; experiment: Antiviral activity against HIV1 isolate with RT 230L mutation relative to wild type; format: functional; outline: as §1
[7] = system: Human immunodeficiency virus 1; experiment: Antiviral activity against HIV1 isolate with RT 103N, 188H mutation relative to wild type; format: functional
[8] = system: Human immunodeficiency virus 1; experiment: Antiviral activity against HIV1 isolate with RT 108I mutation relative to wild type; format: functional; outline: as §1
[9] = system: Human immunodeficiency virus 1; experiment: Antiviral activity against HIV1 isolate with RT 101E, 181C mutation relative to wild type; format: functional
[10] = system: Human immunodeficiency virus 1; experiment: Antiviral activity against HIV1 isolate with RT 98G, 103N mutation relative to wild type; format: functional; outline: as §1
[11] = system: Human immunodeficiency virus 1; experiment: Antiviral activity against HIV1 isolate with RT 188L mutation relative to wild type; format: functional; outline: as §1
[12] = system: Human immunodeficiency virus 1; experiment: Antiviral activity against HIV1 isolate with RT 98G, 108I, 181C mutation relative to wild type; format: functional; outline: as §1
[13] = system: Human immunodeficiency virus 1; experiment: Antiviral activity against HIV1 isolate with RT 98G, 188L mutation relative to wild type; format: functional; outline: as §1
[14] = system: Human immunodeficiency virus 1; experiment: Antiviral activity against HIV1 isolate with RT 103N, 238T mutation relative to wild type; format: functional; outline: as §1
[15] = system: Human immunodeficiency virus 1; experiment: Antiviral activity against HIV1 isolate with RT 103Q mutation relative to wild type; format: functional; outline: as §1
[16] = system: Human immunodeficiency virus 1; experiment: Antiviral activity against HIV1 isolate with RT 188H mutation relative to wild type; format: functional; outline: as §1
[17] = system: Human immunodeficiency virus 1; experiment: Antiviral activity against HIV1 isolate with RT 103N, 181C, 190A mutation relative to wild type; format: functional
[18] = system: Human immunodeficiency virus 1; experiment: Antiviral activity against HIV1 isolate with RT 179T mutation relative to wild type; format: functional; outline: as §1
[19] = system: Human immunodeficiency virus 1; experiment: Antiviral activity against HIV1 isolate with RT 190A mutation relative to wild type; format: functional; outline: as §1
[20] = system: Human immunodeficiency virus 1; experiment: Antiviral activity against HIV1 isolate with RT 179D, 181C mutation relative to wild type; format: functional; outline: as §1
[21] = system: Human immunodeficiency virus 1; experiment: Antiviral activity against HIV1 isolate with RT 101E, 103N, 190A mutation relative to wild type; format: functional
[22] = system: Human immunodeficiency virus 1; experiment: Antiviral activity against HIV1 isolate with RT 179A mutation relative to wild type; format: functional; outline: as §1
[23] = system: Human immunodeficiency virus 1; experiment: Antiviral activity against HIV1 isolate with RT 190S mutation relative to wild type; format: functional; outline: as §1
[24] = system: Human immunodeficiency virus 1; experiment: Antiviral activity against HIV1 isolate with RT 179D, 188L mutation relative to wild type; format: functional; outline: as §1
[25] = system: Human immunodeficiency virus 1; experiment: Antiviral activity against HIV1 isolate with RT 238T mutation relative to wild type; format: functional; outline: as §1
[26] = system: Human immunodeficiency virus 1; experiment: Antiviral activity against HIV1 isolate with RT 103N, 108I, 181C, 190A mutation relative to wild type; format: functional
[27] = system: Human immunodeficiency virus 1; experiment: Antiviral activity against HIV1 isolate with RT 108I, 181C mutation relative to wild type; format: functional; outline: as §1
[28] = system: Human immunodeficiency virus 1; experiment: Antiviral activity against HIV1 isolate with RT 103N, 106A mutation relative to wild type; format: functional
[29] = system: Human immunodeficiency virus 1; experiment: Antiviral activity against HIV1 isolate with RT 103N, 181C mutation relative to wild type; format: functional
[30] = system: Human immunodeficiency virus 1; experiment: Antiviral activity against HIV1 isolate with RT 98G mutation relative to wild type; format: functional; outline: as §1
[31] = system: Human immunodeficiency virus 1; experiment: Antiviral activity against HIV1 isolate with RT 106L, 188L mutation relative to wild type; format: functional; outline: as §1
[32] = system: Human immunodeficiency virus 1; experiment: Antiviral activity against HIV1 isolate with RT 103N, 108I, 181C mutation relative to wild type; format: functional
[33] = system: Human immunodeficiency virus 1; experiment: Antiviral activity against HIV1 isolate with RT 236L mutation relative to wild type; format: functional; outline: as §1
[34] = system: Human immunodeficiency virus 1; experiment: Antiviral activity against HIV1 isolate with RT 101Q, 181C mutation relative to wild type; format: functional
[35] = system: Human immunodeficiency virus 1; experiment: Antiviral activity against HIV1 isolate with RT 101Q, 181C, 190A mutation relative to wild type; format: functional
[36] = system: Human immunodeficiency virus 1; experiment: Antiviral activity against HIV1 isolate with RT 103N, 106I mutation relative to wild type; format: functional
[37] = system: Human immunodeficiency virus 1; experiment: Antiviral activity against HIV1 isolate with RT 106A, 190A mutation relative to wild type; format: functional; outline: as §1
[38] = system: Human immunodeficiency virus 1; experiment: Antiviral activity against HIV1 isolate with RT 101E, 181C, 190A mutation relative to wild type; format: functional
[39] = system: Human immunodeficiency virus 1; experiment: Antiviral activity against HIV1 isolate with RT 106I, 188L mutation relative to wild type; format: functional; outline: as §1
[40] = system: Human immunodeficiency virus 1; experiment: Inhibition of wild type clade B HIV1 NL4-3; format: functional, organism-based
Outline: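 Single-round assay in HeLa-JC53 cells (15,000/well) using VSV-G-pseudotyped pNL4-3.Luc.R−E−-derived virus at MOI 0.03. Compounds serially diluted 1:4 in DMSO then medium (2% FBS; final DMSO 0.2%). Incubated 48 h at 37°C in 5% CO2. Luciferase chemiluminescence read-out; EC50 determined.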

[41] = system: Human immunodeficiency virus 1; experiment: Antiviral activity against HIV1 isolate with RT D123G mutation in Hela-JC-53 cells; format: functional
[42] = system: Human immunodeficiency virus 1; experiment: Antiviral activity against HIV1 isolate with RT K103N-P225H mutation; format: functional, organism-based
Outline: (§2)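 VSV-G-pseudotyped pNL4-3.Luc.R−E− molecular clones carrying the RT mutations, single-round infection of HeLa-JC53 cells (15,000/well) at MOI 0.03. Compounds serially diluted 1:4 in DMSO then in phenol red-free DMEM with 2% FBS, final DMSO 0.2%. Incubated 48 h at 37°C, 5% CO2. Luciferase read-out by chemiluminescence gives the EC50. Fold change is relative to wt virus, mean of two tests.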

[43] = Tmax in dog at 10 mg/kg, iv; format: ADME, organism-based, Canis lupus familiaris; design: dose 10 mg/kg, route intravenous; conditions: in vivo
[44] = Cmax in dog at 20 mg/kg, po; format: ADME, organism-based, Canis lupus familiaris; design: dose 20 mg/kg, route oral; conditions: in vivo
[45] = system: Human immunodeficiency virus 1; experiment: Antiviral activity against HIV1 isolate with RT K103N-K101Q mutation; format: functional, organism-based; outline: as §2
[46] = AUC in dog at 10 mg/kg, iv; format: ADME, organism-based, Canis lupus familiaris; design: dose 10 mg/kg, route intravenous; conditions: plasma

## Cc1ccnc2c1NC(=O)c1cccnc1N2C1CC1 [NEVIRAPINE]
[1]
  Fold change: >100
[2]
  Fold change: >100
[3]
  Fold change: >100
[4]
  Fold change: >100
[5]
  Fold change: >100
[6]
  Fold change: 46
[7]
  Fold change: >100
[8]
  Fold change: 2.3
[9]
  Fold change: >100
[10]
  Fold change: >100
[11]
  Fold change: >100
[12]
  Fold change: >100
[13]
  Fold change: >100
[14]
  Fold change: >100
[15]
  Fold change: 1
[16]
  Fold change: >100
[17]
  Fold change: >100
[18]
  Fold change: 0.5
[19]
  Fold change: >100
[20]
  Fold change: >100
[21]
  Fold change: >100
[22]
  Fold change: 0.4
[23]
  Fold change: >100
[24]
  Fold change: >100
[25]
  Fold change: 100
[26]
  Fold change: >100
[27]
  Fold change: >100
[28]
  Fold change: >100
[29]
  Fold change: >100
[30]
  Fold change: 5.9
[31]
  Fold change: >100
[32]
  Fold change: >100
[33]
  Fold change: 0.5
[34]
  Fold change: >100
[35]
  Fold change: >100
[36]
  Fold change: 122
[37]
  Fold change: >100
[38]
  Fold change: >100
[39]
  Fold change: >100

## NS(=O)(=O)c1ccc(NC(=O)CSc2nnc(Br)n2-c2ccc(C3CC3)c3ccccc23)c(Cl)c1
[1]
  Fold change: >100
[3]
  Fold change: >100
[4]
  Fold change: 12
[5]
  Fold change: 16
[6]
  Fold change: 11
[7]
  Fold change: 3.5
[8]
  Fold change: 1.5
[9]
  Fold change: >100
[10]
  Fold change: 4.4
[11]
  Fold change: 11
[40]
  Activity: Active
[12]
  Fold change: 15
[13]
  Fold change: >100
[14]
  Fold change: 0.6
[15]
  Fold change: 1.4
[41]
  Fold change: 1
[16]
  Fold change: 1.6
[17]
  Fold change: >100
[18]
  Fold change: 1.3
[19]
  Fold change: 13
[42]
  EC50: 130 pM
[43]
  Tmax: 16.8 min
[20]
  Fold change: >100
[21]
  Fold change: 50
[22]
  Fold change: 0.6
[23]
  Fold change: 3.9
[24]
  Fold change: >100
[25]
  Fold change: 2.2
[44]
  Cmax: 1980 ng/mL
[26]
  Fold change: >100
[27]
  Fold change: 14
[45]
  EC50: 150 pM
[28]
  Fold change: 2.6
[29]
  Fold change: 10
[30]
  Fold change: 2.4
[31]
  Fold change: >100
[46]
  AUC: 20900 ng·h/mL
[32]
  Fold change: 6.2
[33]
  Fold change: 0.9
[34]
  Fold change: 8.9
[35]
  Fold change: >100
[36]
  Fold change: 1.8
[37]
  Fold change: >100
[38]
  Fold change: >100
[39]
  Fold change: 62
